What all share (conditions): for pIC50: read-out: IC50
Assay [1] deals with Matrix metalloproteinase-9 (Homo sapiens, UniProt P14780). As to the kind of experiment: Inhibition of human active MMP9 using (7-methoxycoumarin-4-yl)acetyl-Pro-Leu-Gly-Leu-(3-(2,4-dinitrophenyl)-L-2,3-diamino-propionyl)Ala-Arg-NH2 as substrate preincubated for 30 mins followed by substrate addition and measured for 10 mins by fluorescence assay. The procedure, abridged: (§1)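 Human active enzyme at 2 nM was preincubated with compound (10 pM–1 mM) for 30 min at 37 °C in 50 mM Tris·HCl pH 7.5 with 0.2 M NaCl, 5 mM CaCl2, […] ZnSO4 and 0.05% Brij 35. Substrate was then added and fluorescence (ex 330/em 390 nm) followed at 37 °C. Initial 10-min linear rates were plotted against inhibitor concentration. IC50 is the mean of three experiments.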

The next assay has as its target Neutrophil collagenase (Homo sapiens, UniProt P22894). As to the kind of experiment: Inhibition of human active MMP8 using (7-methoxycoumarin-4-yl)acetyl-Pro-Leu-Gly-Leu-(3-(2,4-dinitrophenyl)-L-2,3-diamino-propionyl)Ala-Arg-NH2 as substrate preincubated for 30 mins followed by substrate addition and measured for 10 mins by fluorescence assay. The essentials: as §1

For assay [2], the target named is 72 kDa type IV collagenase (Homo sapiens, UniProt P08253). Put plainly: Inhibition of human active MMP2 using (7-methoxycoumarin-4-yl)acetyl-Pro-Leu-Gly-Leu-(3-(2,4-dinitrophenyl)-L-2,3-diamino-propionyl)Ala-Arg-NH2 as substrate preincubated for 30 mins followed by substrate addition and measured for 10 mins by fluorescence assay. The essentials:
as §1

A further assay addresses Collagenase 3 (Homo sapiens, UniProt P45452). Put plainly: Inhibition of human active MMP13 using (7-methoxycoumarin-4-yl)acetyl-Pro-Leu-Gly-Leu-(3-(2,4-dinitrophenyl)-L-2,3-diamino-propionyl)Ala-Arg-NH2 as substrate preincubated for 30 mins followed by substrate addition and measured for 10 mins by fluorescence assay. The procedure, abridged:
as §1

pIC50: −log10 of the molar value.

Chain of 72 kDa type IV collagenase (P08253 whole entry): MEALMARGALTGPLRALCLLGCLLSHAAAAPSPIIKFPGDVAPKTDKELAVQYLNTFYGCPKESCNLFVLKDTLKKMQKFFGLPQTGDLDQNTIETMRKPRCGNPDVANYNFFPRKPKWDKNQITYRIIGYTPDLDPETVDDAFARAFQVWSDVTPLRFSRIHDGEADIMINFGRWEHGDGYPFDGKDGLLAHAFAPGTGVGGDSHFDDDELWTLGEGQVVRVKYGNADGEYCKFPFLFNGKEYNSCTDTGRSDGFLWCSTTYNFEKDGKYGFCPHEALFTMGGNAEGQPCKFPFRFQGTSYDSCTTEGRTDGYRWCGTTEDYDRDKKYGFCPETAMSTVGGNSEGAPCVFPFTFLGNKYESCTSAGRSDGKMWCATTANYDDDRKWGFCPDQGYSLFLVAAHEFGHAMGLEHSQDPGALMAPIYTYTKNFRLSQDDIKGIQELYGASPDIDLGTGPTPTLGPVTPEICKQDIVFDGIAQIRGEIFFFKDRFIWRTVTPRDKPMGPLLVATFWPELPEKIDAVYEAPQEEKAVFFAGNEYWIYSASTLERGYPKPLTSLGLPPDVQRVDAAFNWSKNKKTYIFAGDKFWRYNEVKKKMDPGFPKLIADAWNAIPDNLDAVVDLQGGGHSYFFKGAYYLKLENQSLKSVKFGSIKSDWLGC
Chain of Matrix metalloproteinase-9 (P14780 whole entry): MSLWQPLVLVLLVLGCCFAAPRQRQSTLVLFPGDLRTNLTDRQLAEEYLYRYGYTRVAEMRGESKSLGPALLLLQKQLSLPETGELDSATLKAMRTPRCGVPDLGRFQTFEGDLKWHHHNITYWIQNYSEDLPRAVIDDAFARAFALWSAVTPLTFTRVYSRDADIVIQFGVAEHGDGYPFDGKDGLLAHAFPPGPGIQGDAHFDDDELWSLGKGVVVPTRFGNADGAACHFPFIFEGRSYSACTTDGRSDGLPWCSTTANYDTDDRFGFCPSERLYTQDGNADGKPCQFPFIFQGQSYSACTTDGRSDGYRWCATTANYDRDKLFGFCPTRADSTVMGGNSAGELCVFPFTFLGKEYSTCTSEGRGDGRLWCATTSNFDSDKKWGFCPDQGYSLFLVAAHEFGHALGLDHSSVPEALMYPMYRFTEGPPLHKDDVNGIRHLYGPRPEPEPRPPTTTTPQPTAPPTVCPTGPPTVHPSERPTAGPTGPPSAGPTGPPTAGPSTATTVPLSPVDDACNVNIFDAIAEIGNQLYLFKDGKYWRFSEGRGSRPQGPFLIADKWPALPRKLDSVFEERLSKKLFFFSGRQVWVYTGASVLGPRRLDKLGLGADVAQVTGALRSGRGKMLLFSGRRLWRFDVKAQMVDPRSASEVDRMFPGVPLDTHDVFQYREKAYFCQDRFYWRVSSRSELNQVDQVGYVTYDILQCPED
Chain of Neutrophil collagenase (P22894 whole entry): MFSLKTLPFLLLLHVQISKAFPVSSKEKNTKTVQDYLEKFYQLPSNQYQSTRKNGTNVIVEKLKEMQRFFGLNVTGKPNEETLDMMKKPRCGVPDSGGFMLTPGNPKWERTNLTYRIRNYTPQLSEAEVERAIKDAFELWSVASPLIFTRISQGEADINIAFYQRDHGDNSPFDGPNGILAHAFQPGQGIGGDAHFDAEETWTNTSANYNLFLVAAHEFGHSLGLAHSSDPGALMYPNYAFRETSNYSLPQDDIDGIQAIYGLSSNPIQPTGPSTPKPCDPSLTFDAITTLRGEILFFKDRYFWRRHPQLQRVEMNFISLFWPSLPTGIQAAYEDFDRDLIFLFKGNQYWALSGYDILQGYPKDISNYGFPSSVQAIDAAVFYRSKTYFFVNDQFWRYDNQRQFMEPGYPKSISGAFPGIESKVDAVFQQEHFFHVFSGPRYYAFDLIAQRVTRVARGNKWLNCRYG

A word on the pIC50: it is the IC50 on a negative log10 scale, so that one unit is a factor of ten. For `O=C1NC(=O)C(CCCCCCC(F)CF)(Cc2ccccc2)C(=O)N1` (stereo not drawn), the pIC50 was 6.91 in assay [1], 6.90 on Neutrophil collagenase, 6.60 in assay [2] and 6.90 at Collagenase 3.
On to `COc1ccc(CC2(CCCCCCCC(F)(F)F)C(=O)NC(=O)NC2=O)cc1`, for which the negative logarithm of the IC50 (pIC50) was 7.21 in assay [1], 6.73 at Neutrophil collagenase, 6.68 in assay [2] and 6.75 at Collagenase 3.
The corresponding values for `O=C1NC(=O)C(CCCCCCCC(F)(F)F)(Cc2ccccc2)C(=O)N1` are 7.28, 6.64, 6.25 and 6.12.
With `COc1ccc(CC2(CCCCCCCC(C)C)C(=O)NC(=O)NC2=O)cc1`, the negative-log IC50 (pIC50) is 7.22 in assay [1], 6.55 on Neutrophil collagenase, 6.68 in assay [2] and 6.65 on Collagenase 3.
On to `CCCCCCCCCC1(Cc2ccc(OC)cc2)C(=O)NC(=O)NC1=O`, for which the negative logarithm of the IC50 (pIC50) in assay [1] was 7.03; on Neutrophil collagenase, 7.08; in assay [2], 7.03; at Collagenase 3, 7.08.
Consider `CC(C)CCCCCCCC1(Cc2ccccc2)C(=O)NC(=O)NC1=O`, for which the IC50 result (in assay [1]; at Neutrophil collagenase; in assay [2]; at Collagenase 3) was “Nd(Insoluble)” each time.
`CCCCCCCCCC1(Cc2ccccc2)C(=O)NC(=O)NC1=O`: the negative logarithm of the IC50 (pIC50) in assay [1] was 8.30; on Neutrophil collagenase, 7.02; in assay [2], 6.68; at Collagenase 3, 6.74.
The corresponding values for `COc1ccc(CC2(CCCCCCC(F)CF)C(=O)NC(=O)NC2=O)cc1` (stereo not drawn) are 7.33, 6.78, 6.39 and 7.77.
Take `CCCCCCCCC1(Cc2ccc(OC)cc2)C(=O)NC(=O)NC1=O`: the pIC50 in assay [1] is 8.52; at Neutrophil collagenase, 7.14; in assay [2], 7.38; at Collagenase 3, 7.03.
Turning to `O=C1NC(=O)C(CCCCCCCC(F)CF)(Cc2ccccc2)C(=O)N1` (stereo not drawn), the pIC50 in assay [1] was 7.22; at Neutrophil collagenase, 6.74; in assay [2] it was 6.49; on Collagenase 3, 6.79.
The corresponding values for `CCCCCCCCC1(Cc2ccccc2)C(=O)NC(=O)NC1=O` are 7.66, 6.80, 6.54 and 6.67.
For `COc1ccc(CC2(CCCCCCCC(F)CF)C(=O)NC(=O)NC2=O)cc1` (racemic), in that order: 7.59, 6.96, 6.86 and 7.19.

(Values after ChEMBL document CHEMBL4602724, “Validating the 1,2-Difluoro Motif As a Hybrid Bioisostere of CF3 and Et Using Matrix Metalloproteinases As Structural Probes” (J Med Chem, 2020).)
